Reference: ChEMBL document CHEMBL1123614, “Effects of [(N-alkyl-1,3-dioxo-1H,3H-isoindolin-5-yl)oxy]alkanoic acids, [(N-alkyl-1-oxo-1H,3H-isoindolin-5-yl)oxy]butanoic acids, and related derivatives on chloride influx in primary astroglial cultures” (J Med Chem, 1987)

What was measured:
Assay type in all cases: functional, organism-based
Rattus norvegicus [1] = species: Rattus norvegicus; assay: Reduction of Astrocyte intracellular chloride concentration at 0.1 mM.
Summary of the method: (§1)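 Primary rat astrocyte cultures (1–4-day-old Sprague-Dawley pups, oligodendrocytes not removed, >90% astrocytes) grown 3–5 weeks in serum BME. Cells equilibrated 60 min at 37 °C in chloride-HCO3 Hepes medium. Cells washed with ice-cold 0.32 M sucrose. Counts, minus time-0 background, normalized to Lowry protein. Reported as % of vehicle control ± SD, n = 4.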

Rattus norvegicus [2] = species: Rattus norvegicus; assay: Reduction of Astrocyte intracellular chloride concentration at 0.05 mM.; summary of the method: as §1
Rattus norvegicus [3] = species: Rattus norvegicus; assay: Reduction of Astrocyte intracellular chloride concentration at 0.01 mM.; summary of the method: as §1
Rattus norvegicus [4] = species: Rattus norvegicus; assay: Reduction of Astrocyte intracellular chloride concentration at 0.05 mM; No data.; summary of the method: as §1
Rattus norvegicus [5] = species: Rattus norvegicus; assay: Reduction of Astrocyte intracellular chloride concentration at 1 mM.; summary of the method: as §1
[6] = 0.5 mM, in the assay text read “0.5 mM” for “0.05 mM”

| Compound | Concentration (Rattus norvegicus [1]) | Concentration (Rattus norvegicus [2]; 0.05 mM) | further results |
| --- | --- | --- | --- |
| CCCN1Cc2cc(OCCCC(=O)O)ccc2C1=O | 98% | 76% | – |
| CCCN1C(=O)c2cc(OCCCC(=O)O)c(Cl)c(Cl)c2C1=O | 74% | – | Concentration (Rattus norvegicus [2]; [6]): 89% |
| O=C(O)CCCOc1ccc2c(c1)C(=O)NC2=O | 93% | 88% | – |
| CN(C(=O)c1ccc(OCCCC(=O)O)c(Cl)c1Cl)C1CCCC1 | 79% | – | – |
| CCCCN1C(=O)c2ccc(OCCCC(=O)O)cc2C1=O | 88% | 69% | – |
| CN1C(=O)c2ccc(OCCCC(=O)O)cc2C1=O | 90% | 118% | – |
| CCN1Cc2cc(OCCCC(=O)O)ccc2C1=O | 67% | – | Concentration (Rattus norvegicus [3]): 109%; Concentration (Rattus norvegicus [4]): 93%; Concentration (Rattus norvegicus [2]; [6]): 67%; Concentration (Rattus norvegicus [5]): 57% |
| CCCN1C(=O)c2ccc(OCCCC(=O)O)cc2C1=O | 67% | 80% | – |
| CCCCN1C(=O)c2cc(Cl)c(OCCCC(=O)O)cc2C1=O | 95% | – | Concentration (Rattus norvegicus [2]; [6]): 81% |
| O=C(O)COc1ccc2c(c1)C(=O)N(C1CCCC1)C2=O | 91% | 92% | – |
| CCCN1C(=O)c2ccc(OCC(=O)O)cc2C1=O | 103% | 110% | – |
| O=C(O)COc1ccc2c(c1)C(=O)N(C1CCCCC1)C2=O | 94% | 87% | – |
| CCN1C(=O)c2cc(OCCCC(=O)O)c(Cl)c(Cl)c2C1=O | 103% | – | Concentration (Rattus norvegicus [2]; [6]): 83% |
| O=C(O)CCCOc1ccc2c(c1)C(=O)N(C1CCCC1)C2=O | 101% | – | – |
| CCCCCCN1C(=O)c2ccc(OCCCC(=O)O)cc2C1=O | 109% | – | Concentration (Rattus norvegicus [2]; [6]): 118% |
| CCCCCN1C(=O)c2ccc(OCCCC(=O)O)cc2C1=O | 85% | 77% | – |
| O=C(O)CCCOc1ccc2c(c1)C(=O)N(CCCO)C2=O | 75% | 83% | – |

| Compound | Concentration (Rattus norvegicus [1]) | Concentration (Rattus norvegicus [2]; 0.05 mM) | further results |
| --- | --- | --- | --- |
| O=C(O)CCCOc1ccc2c(c1Cl)C(=O)N(C1CCCC1)C2=O | 107% | – | – |
| O=C(O)CCCOc1ccc(C(=O)NC2CCCC2)cc1Br | 74% | – | – |
| C=C(CC)C(=O)c1ccc(OCC(=O)O)c(Cl)c1Cl | 78% | – | – |
| O=C(O)CCCOc1ccc(C(=O)NC2CCCC2)c(Cl)c1Cl | 93% | 78% | – |
| CCCCN1Cc2cc(OCCCC(=O)O)ccc2C1=O | 97% | 76% | – |
| O=C(O)CCCOc1cc2c(cc1Cl)C(=O)N(C1CCCC1)C2 | 115% | – | – |
| CN1C(=O)c2cc(OCCCC(=O)O)c(Cl)c(Cl)c2C1=O | 91% | – | – |
| O=C(O)CCCOc1c(Cl)cc2c(c1Cl)C(=O)N(C1CCCC1)C2=O | 94% | – | – |
| CN1Cc2cc(OCCCC(=O)O)ccc2C1=O | 84% | – | – |
| O=C(O)CCCOc1ccc2c(c1)C(=O)N(CCCCO)C2=O | 106% | 101% | – |
| O=C(O)CCCOc1cc2c(cc1Cl)C(=O)N(C1CCCC1)C2=O | 111% | – | – |
| O=C(O)CCCOc1cc2c(c(Cl)c1Cl)C(=O)N(C1CCCC1)C2=O | 97% | – | – |
| O=C(O)CCCOc1ccc2c(c1)C(=O)N(C1CCCCC1)C2=O | 105% | – | – |
| CCN1C(=O)c2ccc(OCCCC(=O)O)cc2C1=O | 104% | 76% | – |
| NS(=O)(=O)c1cc(C(=O)O)c(NCc2ccco2)cc1Cl | 79% | – | Concentration (Rattus norvegicus [5]): 21% |
| CCCCN1C(=O)c2cc(OCCCC(=O)O)c(Cl)c(Cl)c2C1=O | 86% | – | Concentration (Rattus norvegicus [2]; [6]): 74% |
| O=C(O)CCCOc1ccc(C(=O)NC2CCCC2)cc1Cl | 83% | – | – |
